Measurements taken from ChEMBL document CHEMBL1144557, “The novel C-5 aryl, alkenyl, and alkynyl substituted uracil derivatives of L-ascorbic acid: synthesis, cytostatic, and antiviral activity evaluations” (Bioorg Med Chem, 2007).
In brackets after ≈: the same amount, converted by molar mass.

Columns and labels:
[1] = Antiproliferative activity against human Molt4/C8 cells; format: functional, cell-based; details: MOLT-4
Outline: (§1)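 Suspension cells seeded at 50 × 10³ cells/well with a range of test compound concentrations. Cell number counted with a Coulter counter after 2 days (L1210) or 3 days (Molt4/C8, CEM). IC50 is the concentration that cuts cell growth by 50% versus untreated controls, read from plots of cell number (% of control) against concentration.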

HeLa = assay: Antiproliferative activity against human HeLa cells after 72 hrs by MTT assay; format: functional, cell-based
Outline: (§2)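 Monolayers grown in DMEM with 10% FBS, 2 mM L-glutamine and penicillin/streptomycin at 37 °C, 5% CO2. Seeded at 1 × 10⁴–3 × 10⁴ cells/mL on day 0. Compounds from 0.04 M DMSO stocks added at five 10-fold dilutions (10⁻⁸–10⁻⁴ M final), with matched DMSO controls, for 72 h. MTT added for 4 h, formazan dissolved in DMSO, absorbance read at 570 nm. Percentage growth calculated against time-zero and untreated OD. IC50 is 50% inhibition of proliferation.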

SW-620 = assay: Antiproliferative activity against human SW620 cells after 72 hrs by MTT assay; format: functional, cell-based; details: SW-620, 72 h; outline: as §2
[2] = tested on: Vesicular stomatitis virus; assay: Antiviral activity against in Vesicular stomatitis virus- induced cytopathogenicity in HeLa cells; format: functional
[3] = tested on: Vesicular stomatitis virus; assay: Antiviral activity against in Vesicular stomatitis virus-induced cytopathogenicity in E6SM cells; format: functional
MIA PaCa-2 = assay: Antiproliferative activity against human MiaPaCa2 cells after 72 hrs by MTT assay; format: functional, cell-based; outline: as §2
Sindbis virus = assay: Antiviral activity against Sindbis virus-induced cytopathogenicity in Vero cells; format: functional
L1210 = assay: Antiproliferative activity against mouse L1210 cells; format: functional, cell-based; outline: as §1
Human alphaherpesvirus 1 [4] = assay: Antiviral activity against HSV1 KOS-induced cytopathogenicity in E6SM cells; format: functional; details: Human alphaherpesvirus 1, KOS
WI-38 = assay: Antiproliferative activity against human WI38 cells after 72 hrs by MTT assay; format: functional, cell-based; details: WI-38, 72 h; outline: as §2
Punta Toro virus = assay: Antiviral activity against Punta Toro virus-induced cytopathogenicity in Vero cells; format: functional
Human alphaherpesvirus 2 = assay: Antiviral activity against HSV2 G-induced cytopathogenicity in E6SM cells; format: functional; details: Human alphaherpesvirus 2, G
[5] = Cytotoxicity against E6SM cells; format: cell-based; details: human
Outline: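 Cells seeded at 5 × 10³ cells/well and exposed to medium containing a range of test compound concentrations. After 3 days at 37 °C, cell morphology examined microscopically. Reported as minimum cytotoxic concentration (MCC), the concentration causing a microscopically detectable alteration of normal cell morphology.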

Coxsackievirus B4 = assay: Antiviral activity against Coxsackie virus B4-induced cytopathogenicity in Vero cells; format: functional; details: Enterovirus B
HEp-2 = assay: Antiproliferative activity against human Hep2 cells after 72 hrs by MTT assay; format: functional, cell-based; details: HEp-2, 72 h; outline: as §2
CCRF-CEM = assay: Antiproliferative activity against human CEM cells; format: functional, cell-based; outline: as §1
MCF7 = assay: Antiproliferative activity against human MCF7 cells after 72 hrs by MTT assay; format: functional, cell-based; details: MCF7, 72 h; outline: as §2
Human alphaherpesvirus 1 [6] = assay: Antiviral activity against HSV1 TK- KOS ACV-induced cytopathogenicity in E6SM cells; format: functional; details: Human alphaherpesvirus 1, KOS
[7] = Homo sapiens, MIA PaCa-2, 72 h, read-out: IC50

Structure (SMILES)	IC50 [1] [µM]	IC50 (HeLa) [µM]	IC50 (SW-620) [µM]	MIC [2] [µM]	MIC [3] [µM]	IC50 (MIA PaCa-2; [7]) [µM]	MIC (Sindbis virus) [µM]	IC50 (L1210) [µM]	MIC (Human alphaherpesvirus 1 [4]) [µM]	IC50 (WI-38) [µM]	MIC (Punta Toro virus) [µM]	MIC (Human alphaherpesvirus 2) [µM]	MCC ([5]; read-out: MCC) [µM]	MIC (Coxsackievirus B4) [µM]	IC50 (HEp-2) [µM]	IC50 (CCRF-CEM) [µM]	IC50 (MCF7) [µM]	MIC (Human alphaherpesvirus 1 [6]) [µM]	MCC ([5]; read-out: MIC) [µM]	IC50 (MIA PaCa-2; mia paca-2) [µM]
O=C1O/C(=C\Cn2cc(C#Cc3ccccc3)c(=O)[nH]c2=O)C(OCc2ccccc2)=C1OCc1ccccc1	108	> 100	> 100	> 200	> 40	> 100	120 (≈ 63.9 µg/mL)	108	> 40	> 100	> 200	> 40	200	> 200	> 100	101	55	> 40		
Nc1nc2c(ncn2COCCO)c(=O)[nH]1 [ACYCLOVIR]					> 500				0.48 (≈ 0.108 µg/mL)			0.8 (≈ 0.18 µg/mL)						60 (≈ 13.5 µg/mL)	> 500	
O=C1O/C(=C(\Br)Cn2c(Br)c(/C=C/Br)c(=O)[nH]c2=O)C(OCc2ccccc2)=C1OCc1ccccc1	110	22	≥ 100	> 116	> 116	20	> 116	32	> 116	49	> 116	> 116	578	> 116	22	91	15	> 116		
O=C1O/C(=C\Cn2cc(-c3ccc(Br)o3)c(=O)[nH]c2=O)C(OCc2ccccc2)=C1OCc1ccccc1	125	24	49	70 (≈ 40.4 µg/mL)	70 (≈ 40.4 µg/mL)	27	> 70	115	> 70	16	> 70	> 70	347	> 70	28	134	29	> 70		
Nc1nc2c(ncn2COC(CO)CO)c(=O)[nH]1 [GANCICLOVIR]					> 100				0.096 (≈ 0.0245 µg/mL)			0.096 (≈ 0.0245 µg/mL)						0.8 (≈ 0.204 µg/mL)	> 100	
O=C1O/C(=C\Cn2cc(-c3ccco3)c(=O)[nH]c2=O)C(OCc2ccccc2)=C1OCc1ccccc1	6.6	2	2.4	> 6.4	> 6.4	1.6	> 6.4	6.8	> 6.4	1.8	> 6.4	> 6.4	32	> 6.4	2.2	7	2	> 6.4		
O=C1O/C(=C\Cn2cc(-c3cccs3)c(=O)[nH]c2=O)C(OCc2ccccc2)=C1OCc1ccccc1	150	18	21	> 156	> 156	16.5	> 156	142	> 156	19	> 156	> 156	780	> 156	18	117	17	> 6.4		
Nc1ncnc2c1ncn2C[C@H](O)CO [(S)-DHPA]				> 500			> 500				300 (≈ 62.8 µg/mL)			> 500						
O=c1[nH]c(=O)n([C@H]2C[C@H](O)[C@@H](CO)O2)cc1/C=C/Br [BRIVUDINE]				> 500	> 500		> 500		0.48 (≈ 0.16 µg/mL)		> 500	300 (≈ 99.9 µg/mL)		> 500				300 (≈ 99.9 µg/mL)	> 500	
C=C=Cc1cn(C/C=C2\OC(=O)C(OCc3ccccc3)=C2OCc2ccccc2)c(=O)[nH]c1=O	> 250	> 100	> 100	> 40	8 (≈ 3.76 µg/mL)	> 100	> 200	> 250	> 8	> 100	> 200	> 8	40	> 200	> 100	> 250	77	> 8		
C=CCc1cn(C/C=C2\OC(=O)C(OCc3ccccc3)=C2OCc2ccccc2)c(=O)[nH]c1=O	20	2.9	2.7	24 (≈ 11.3 µg/mL)	> 8	5	24 (≈ 11.3 µg/mL)	20	> 8	10.4	> 40	> 8	40	24 (≈ 11.3 µg/mL)	4.7	20	4.7	> 8		
NC(=O)c1ncn([C@@H]2O[C@H](CO)[C@@H](O)[C@H]2O)n1 [RIBAVIRIN]				100 (≈ 24.4 µg/mL)	> 500		100 (≈ 24.4 µg/mL)		500 (≈ 122 µg/mL)		300 (≈ 73.3 µg/mL)	300 (≈ 73.3 µg/mL)		> 500				500 (≈ 122 µg/mL)	> 500	
CC#Cc1cn(C/C=C2\OC(=O)C(OCc3ccccc3)=C2OCc2ccccc2)c(=O)[nH]c1=O	0.78	0.2	0.3	1.6 (≈ 0.753 µg/mL)	> 0.4		1.6 (≈ 0.753 µg/mL)	0.47	> 0.4	0.2	> 1.6	> 0.4	2	1.6 (≈ 0.753 µg/mL)	0.7	0.77	0.2	> 0.4		0.5
O=C1O/C(=C\Cn2cc(/C=C/Br)c(=O)[nH]c2=O)C(OCc2ccccc2)=C1OCc1ccccc1	≥ 200	45	> 100	> 150	150 (≈ 80.6 µg/mL)	> 100	> 150	196	> 150	38	> 150	> 150	746	> 150	40	233	40	> 150		
O=C1O/C(=C\Cn2cc(-c3ccc(Cl)o3)c(=O)[nH]c2=O)C(OCc2ccccc2)=C1OCc1ccccc1	158	≥ 100	> 100	> 150	150 (≈ 79.9 µg/mL)	≥ 100	> 150	165	> 150	> 100	> 150	> 150	752	> 150	> 100	162	≥ 100	> 150		
O=C1O/C(=C\Cn2cc(-c3ccccc3)c(=O)[nH]c2=O)C(OCc2ccccc2)=C1OCc1ccccc1	159	25	21	> 157	157 (≈ 79.8 µg/mL)	18	> 157	142	> 157	28	> 157	> 157	787	> 157	22	122	18	> 157		
